From ChEMBL document CHEMBL4257442, “An insight into tetrahydro-β-carboline-tetrazole hybrids: synthesis and bioevaluation as potent antileishmanial agents” (Medchemcomm, 2017)

Tests used:
[1] = Selectivity index, ratio of CC50 for mouse J774A.1 cells to IC50 for Leishmania donovani MHOM/IN/80/Dd8 amastigote forms infected in mouse J774A.1 cells; assay type: toxicity, cell-based; details: read-out: Ratio CC50/IC50
In short: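 SI was calculated as the cytotoxicity CC50 in J-774A.1 cells divided by the anti-amastigote IC50. The amastigote assay used murine macrophages expressing a firefly luciferase reporter, infected with intracellular L. donovani. Each IC50 and CC50 is the average of three independent assays.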

Leishmania donovani [2] = assay: Antileishmanial activity against Leishmania donovani MHOM/IN/80/Dd8 amastigotes harboring luciferase reporter gene infected in mouse J774A.1 cells after 72 hrs by Steady-Glo luminescence assay; assay type: functional, organism-based; details: MHOM/IN/80/Dd8, J774.A1, 72 h
In short: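 Intracellular L. donovani amastigotes in murine macrophages, with firefly luciferase reporter expression. IC50 is the concentration giving 50% inhibition of parasite growth. Values are the average of three independent assays, given as average ± standard error.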

[3] = Cytotoxicity against mouse J774A.1 cells after 2 hrs by MTT assay; assay type: cell-based, J774.A1
In short: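 Mouse macrophage J-774A.1 cells obtained from NCCS, Pune, were used for the in vitro cytotoxicity assay. CC50 is the average of three independent assays, expressed as average ± standard error.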

Leishmania donovani [4] = assay: (§1) Antileishmanial activity against Leishmania donovani MHOM/IN/80/Dd8 amastigotes infected in golden hamsters assessed as inhibition of splenic parasite burden at 50 mg/kg, ip for 5 consecutive days initiated after 2 days of biopsy and measured on day 28 post last dose by Giemsa staining-based assay relative to control; assay type: functional; details: MHOM/IN/80/Dd8, ip
In short: (§2)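 Golden hamster model infected with L. donovani. Treatment was 50 mg kg–1 given intraperitoneally for 5 consecutive days. Read-out was % inhibition of splenic parasite burden.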

Leishmania donovani [5] = assay: as §1, with “7” for “28”; assay type: functional; details: MHOM/IN/80/Dd8, ip; in short: as §2
Leishmania donovani [6] = assay: Antileishmanial activity against Leishmania donovani MHOM/IN/80/Dd8 promastigotes harboring luciferase reporter gene after 72 hrs by Steady-Glo luminescence assay; assay type: functional, organism-based; details: MHOM/IN/80/Dd8, 72 h
In short: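 Extracellular promastigotes of the L. donovani WHO reference strain MHOM/IN/80/Dd8. IC50 is the concentration giving 50% inhibition of parasite growth. Values are the average of three independent assays, given as average ± standard error.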

Leishmania donovani [7] = assay: as §1, with “100” for “50”, “po” for “ip”, “7” for “28”; assay type: functional; details: MHOM/IN/80/Dd8, po
[8] = Apparent oral volume of distribution in golden Syrian hamster at 50 mg/kg measured up to 24 hrs by LC-MS/MS analysis; assay type: ADME, organism-based, Mesocricetus auratus; details: in vivo
In short: (§3)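 Single oral 50 mg kg–1 dose given to golden Syrian hamsters (n = 5). Compound quantified in serum over time up to 24 h by validated LC-MS/MS with electrospray ionization. Parameters came from non-compartmental analysis of the mean serum concentration–time profile and are reported as mean ± SEM of five animals.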

[9] = Cmax in golden Syrian hamster at 50 mg/kg, po measured up to 24 hrs by LC-MS/MS analysis; assay type: ADME, organism-based, Mesocricetus auratus; parameters: dose 50 mg/kg, route oral; details: in vivo; in short: as §3
[10] = AUClast in golden Syrian hamster at 50 mg/kg, po measured up to 24 hrs by LC-MS/MS analysis; assay type: ADME, organism-based, Mesocricetus auratus; parameters: time < 24 hr, dose 50 mg/kg, route oral; details: in vivo; in short: as §3
[11] = MRT in golden Syrian hamster at 50 mg/kg, po measured up to 24 hrs by LC-MS/MS analysis; assay type: ADME, organism-based, Mesocricetus auratus; details: in vivo; in short: as §3
[12] = Tmax in golden Syrian hamster at 50 mg/kg, po measured up to 24 hrs by LC-MS/MS analysis; assay type: ADME, organism-based, Mesocricetus auratus; details: in vivo; in short: as §3
[13] = Apparent oral clearance in golden Syrian hamster at 50 mg/kg measured up to 24 hrs by LC-MS/MS analysis; assay type: ADME, organism-based, Mesocricetus auratus; details: in vivo; in short: as §3
Leishmania donovani [14] = assay: as §1, with “100” for “50”, “po” for “ip”; assay type: functional; details: MHOM/IN/80/Dd8, po
Leishmania donovani [15] = assay: as §1, with “30” for “50”, “po” for “ip”, “7” for “28”; assay type: functional; details: MHOM/IN/80/Dd8, po

Row | SMILES | selectivity ratio [1] | IC50 (Leishmania donovani [2]) | CC50 at 2 h [3] | IC50 (Leishmania donovani [6]) | also measured
1 | CC(C)(C)n1nnnc1C(c1ccccc1)N1CCc2c([nH]c3ccccc23)C1 (configuration not stated) | 27 | 5.41 µM | 146 µM | 4.07 µM | inhibition in vivo at 50 mg/kg (Leishmania donovani [4]): 3.79%; inhibition in vivo at 50 mg/kg (Leishmania donovani [5]): 4.05%
2 | COc1cc(C(c2nnnn2C2CCCCC2)N2CCc3c([nH]c4ccccc34)C2)cc(OC)c1OC (configuration not stated) | 23 | 1.57 µM | 36 µM | 2.81 µM | inhibition in vivo at 100 mg/kg (Leishmania donovani [7]): 50.9%; Vd/F [8]: 652 L/kg; inhibition in vivo at 50 mg/kg (Leishmania donovani [4]): 88.9%; Cmax [9]: 76.2 to 83.5 ng/mL; AUC(0-t) at 24 h [10]: 844 ng·h/mL; MRT [11]: 10.2 h; Tmax [12]: 1.6 to 8 h; CL/F [13]: 720 mL/min/kg; inhibition in vivo at 100 mg/kg (Leishmania donovani [14]): 77.5%; inhibition in vivo at 50 mg/kg (Leishmania donovani [5]): 75%
3 | CC(C)(C)n1nnnc1C(c1ccc([N+](=O)[O-])cc1)N1CCc2c([nH]c3ccccc23)C1 (configuration not stated) | 37 | 3.78 µM | 140 µM | 0.59 µM | inhibition in vivo at 50 mg/kg (Leishmania donovani [4]): 19.6%; inhibition in vivo at 50 mg/kg (Leishmania donovani [5]): 20.4%
4 | CC(C)c1ccc(C(c2nnnn2C(C)(C)C)N2CCc3c([nH]c4ccccc34)C2)cc1 (configuration not stated) | 7 | 17.6 µM | 130 µM | 3.56 µM | 
5 | COc1ccc(C(c2nnnn2C2CCCCC2)N2CCc3c([nH]c4ccccc34)C2)cc1OC (configuration not stated) | 13 | 3.31 µM | 41.9 µM | 1.2 µM | 
6 | Fc1ccc(C(c2nnnn2C2CCCCC2)N2CCc3c([nH]c4ccccc34)C2)cc1 (configuration not stated) |  | ≥ 25 µM |  | 14.5 µM | 
7 | Clc1ccc(C(c2nnnn2C2CCCCC2)N2CCc3c([nH]c4ccccc34)C2)cc1 (configuration not stated) | 17 | 2.08 µM | 35.5 µM | 2.89 µM | 
8 | CCCCCCCCCCCCCCCCOP(=O)([O-])OCC[N+](C)(C)C [MILTEFOSINE] | 1.48 |  | 12.4 µM |  | inhibition in vivo at 30 mg/kg (Leishmania donovani [15]): 98.1%
9 | CC(C)(C)n1nnnc1C(c1ccc(Br)cc1)N1CCc2c([nH]c3ccccc23)C1 (configuration not stated) | 38 | 3.77 µM | 144 µM | 1.58 µM | inhibition in vivo at 50 mg/kg (Leishmania donovani [4]): 53.1%; inhibition in vivo at 50 mg/kg (Leishmania donovani [5]): 33.7%
10 | CC(C)(C)n1nnnc1C(c1ccc(F)cc1)N1CCc2c([nH]c3ccccc23)C1 (configuration not stated) | 3 | 17.5 µM | 48.8 µM | 2.71 µM | 
11 | COc1cc(C(c2nnnn2C(C)(C)C)N2CCc3c([nH]c4ccccc34)C2)cc(OC)c1OC (configuration not stated) |  | ≥ 50 µM |  | 23.5 µM | 
12 | CC(C)(C)n1nnnc1C(c1ccc(C#N)cc1)N1CCc2c([nH]c3ccccc23)C1 (configuration not stated) | 9 | 16.4 µM | 150 µM | 2.82 µM | 
13 | CC(C)(C)n1nnnc1C(c1ccc(Cl)cc1)N1CCc2c([nH]c3ccccc23)C1 (configuration not stated) | 2 | 14.2 µM | 37 µM | 3.45 µM | 
14 | COc1ccc(C(c2nnnn2C(C)(C)C)N2CCc3c([nH]c4ccccc34)C2)cc1OC (configuration not stated) | 8 | 16 µM | 138 µM | 5.71 µM | 
15 | CC(C)(C)n1nnnc1C(c1cccc([N+](=O)[O-])c1)N1CCc2c([nH]c3ccccc23)C1 (configuration not stated) | 39 | 3.86 µM | 150 µM | 4.91 µM | inhibition in vivo at 50 mg/kg (Leishmania donovani [4]): 2.92%; inhibition in vivo at 50 mg/kg (Leishmania donovani [5]): 4.83%
16 | Clc1ccccc1C(c1nnnn1C1CCCCC1)N1CCc2c([nH]c3ccccc23)C1 (configuration not stated) |  | ≥ 50 µM |  | ≥ 100 µM | 
17 | O=[N+]([O-])c1ccc(C(c2nnnn2C2CCCCC2)N2CCc3c([nH]c4ccccc34)C2)cc1 (configuration not stated) |  | ≥ 50 µM |  | 31 µM | 
18 | COc1ccc(C(c2nnnn2C(C)(C)C)N2CCc3c([nH]c4ccccc34)C2)cc1 (configuration not stated) | 10 | 4.32 µM | 42 µM | 1.14 µM | 
19 | COc1ccc(C(c2nnnn2C2CCCCC2)N2CCc3c([nH]c4ccccc34)C2)cc1 (configuration not stated) |  | ≥ 50 µM |  | 20.4 µM | 
20 | N#Cc1ccc(C(c2nnnn2C2CCCCC2)N2CCc3c([nH]c4ccccc34)C2)cc1 (configuration not stated) |  | ≥ 50 µM |  | ≥ 100 µM | 
21 | Brc1ccc(C(c2nnnn2C2CCCCC2)N2CCc3c([nH]c4ccccc34)C2)cc1 (configuration not stated) |  | ≥ 50 µM |  | 16.5 µM | 
